Calls of active or inactive are those of the source. The rule behind the calls is not given here.
How the values were obtained:
[1] = molecular target: T1, Indoleamine 2,3-dioxygenase 1 (Homo sapiens, UniProt P14902); experiment: Inhibition of human IDO1 expressed in Escherichia coli at 10 uM using L-tryptophan as substrate after 1 hr by UV absorption analysis
Summary of the method: (§1)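 N-terminal human IDO1 or TDO was expressed in E. coli and Ni affinity-purified. Enzyme (100 nM) was incubated with compounds for 1 h at room temperature in Ca/Mg-free potassium phosphate buffer with […], 40 mM ascorbate, 200 µg/ml catalase and 20 µM methylene blue. Stop: 30% TCA, 65°C 15 min. Kynurenine read with DMAB at 480 nm against a standard curve. Triplicate, mean ± SD.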
Target sequence in this assay (P14902 whole entry, looked up): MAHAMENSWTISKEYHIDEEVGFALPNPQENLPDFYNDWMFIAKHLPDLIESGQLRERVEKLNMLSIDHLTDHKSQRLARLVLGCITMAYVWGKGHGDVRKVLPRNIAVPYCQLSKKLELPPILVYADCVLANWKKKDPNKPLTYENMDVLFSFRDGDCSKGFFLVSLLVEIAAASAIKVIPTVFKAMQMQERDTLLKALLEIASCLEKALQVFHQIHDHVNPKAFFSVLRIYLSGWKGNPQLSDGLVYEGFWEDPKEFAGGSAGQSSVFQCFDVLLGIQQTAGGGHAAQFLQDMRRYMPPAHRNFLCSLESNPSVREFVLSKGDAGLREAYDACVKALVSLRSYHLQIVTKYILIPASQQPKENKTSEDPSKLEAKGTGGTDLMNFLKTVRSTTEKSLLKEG

[2] = molecular target: T2, Tryptophan 2,3-dioxygenase (Homo sapiens, UniProt P48775); experiment: Inhibition of human TDO expressed in Escherichia coli at 10 uM using L-tryptophan as substrate after 1 hr by UV absorption analysis; summary of the method: as §1
Target sequence in this assay (P48775 whole entry, looked up): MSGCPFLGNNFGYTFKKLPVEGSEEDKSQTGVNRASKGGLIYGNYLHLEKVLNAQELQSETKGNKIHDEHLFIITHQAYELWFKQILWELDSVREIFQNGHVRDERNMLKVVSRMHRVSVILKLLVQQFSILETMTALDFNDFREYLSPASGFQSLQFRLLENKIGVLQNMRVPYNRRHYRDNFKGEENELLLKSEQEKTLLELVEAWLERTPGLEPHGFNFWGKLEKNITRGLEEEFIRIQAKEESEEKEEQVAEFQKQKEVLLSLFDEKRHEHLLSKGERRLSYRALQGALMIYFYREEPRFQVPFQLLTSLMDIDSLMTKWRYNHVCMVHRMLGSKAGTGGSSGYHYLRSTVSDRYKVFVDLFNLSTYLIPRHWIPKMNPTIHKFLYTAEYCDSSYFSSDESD

[3] = molecular target: T2, Tryptophan 2,3-dioxygenase; experiment: Inhibition of TDO (unknown origin)
Target sequence in this assay (P48775 whole entry): as the sequence (P48775 whole entry, looked up) above

[4] = molecular target: T1, Indoleamine 2,3-dioxygenase 1; experiment: Inhibition of IDO1 in IFN-gamma-induced human HeLa cells assessed as reduction in L-kynurenine level after 24 hrs; type: cell-based
Summary of the method: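 HeLa cells were plated for 24 h, then given IFNγ (50 ng/mL) plus inhibitors for 24 h; vehicle was 0.5% DMSO. Medium was mixed with 30% TCA and centrifuged. Supernatant kynurenine was reacted with 2% p-DMAB in acetic acid, read at 480 nm and quantified against an L-kynurenine standard curve. Triplicate, mean ± SD.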

HeLa [5] = experiment: Effect on IFN-gamma-induced IDO1 expression in human HeLa cells at 10 to 50 uM by Western blot analysis; type: functional, cell-based
Summary of the method: (§2)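 HeLa cells were pretreated for 2 h with inhibitors (10, 20, 50 µM) or a JAK inhibitor (1 µM), then given IFNγ 50 ng/mL for 24 h; 0.5% DMSO served as negative control. RIPA lysates with equal protein were run on 10% SDS-PAGE and blotted to nitrocellulose. Probes: rabbit anti-IDO1 (1:1000) and anti-GAPDH (1:4000) overnight at 4°C; HRP anti-rabbit 90 min.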

CT26 [6] = experiment: Antitumor activity against mouse CT26 cells transplanted in Balb/c mouse assessed as tumor growth inhibition at 20 mg/kg/day, po administered for 18 consecutive days relative to control; type: functional; details: read-out: TGI
Summary of the method: (§3)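 CT26 cells (100 µL of 1 × 10^7 cells/mL suspension) were injected s.c. into Balb/c mice. After 4 days, mice were randomized, 6 per group, and dosed orally once daily at 20, 40 or 80 mg/kg/day. Vehicle was 5% DMSO, 20% PEG400 and 75% deionized water. Tumors were measured by caliper every 3 days; volume = a × b²/2.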

[7] = molecular target: T2, Tryptophan 2,3-dioxygenase; experiment: Inhibition of human TDO expressed in Escherichia coli at using L-tryptophan as substrate after 1 hr by UV absorption analysis; summary of the method: as §1
Target sequence in this assay (P48775 whole entry): as the sequence (P48775 whole entry, looked up) above

CT26 [8] = experiment: Antitumor activity against mouse CT26 cells transplanted in Balb/c mouse assessed as tumor growth inhibition at 40 mg/kg/day, po administered for 18 consecutive days relative to control; type: functional; details: read-out: TGI; summary of the method: as §3
[9] = molecular target: T1, Indoleamine 2,3-dioxygenase 1; experiment: Inhibition of human IDO1 expressed in Escherichia coli using L-tryptophan as substrate after 1 hr by UV absorption analysis; summary of the method: as §1
Target sequence in this assay (P14902 whole entry): as the sequence (P14902 whole entry, looked up) above

[10] = molecular target: T2, Tryptophan 2,3-dioxygenase; experiment: Inhibition of human TDO expressed in human A172 assessed as reduction in kynurenine formation using L-tryptophan as substrate after 24 hrs
Summary of the method: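 A172 cells, which express TDO highly, were plated at 2 × 10^4 cells/well overnight. Cells were then exposed to compounds with L-Trp (20 µg/ml) for 24 h. Medium was treated with 30% TCA at 65°C for 30 min and centrifuged. Kynurenine was measured with 2% p-DMAB at 480 nm against an L-kynurenine standard curve.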

HeLa [11] = experiment: Reduction in IFN-gamma-induced IDO1 expression in human HeLa cells by Western blot analysis; type: functional, cell-based; summary of the method: as §2
HeLa [12] = experiment: Reduction in IFN-gamma-induced GAPDH expression in human HeLa cells by Western blot analysis; type: ADME, cell-based; summary of the method: as §2
CT26 [13] = experiment: Antitumor activity against mouse CT26 cells transplanted in Balb/c mouse assessed as tumor growth inhibition at 80 mg/kg/day, po administered for 18 consecutive days relative to control; type: functional; details: read-out: TGI; summary of the method: as §3

Compound | inhibition [1] | inhibition [2] | further results
Nc1ccc(CCNc2cc(Br)cc3[nH]ncc23)cc1 | 2% | inactive | –
Nc1nc(CNc2cc(Br)cc3[nH]ncc23)cs1 | inactive | 73% | –
ONc1ccc(CNc2cc(Br)cc3[nH]ncc23)cc1 | inactive | 6% | –
N#Cc1ccc(CNc2cc(Br)cc3[nH]ncc23)cc1 | 70% | 73% | –
CC(C)Nc1cc(Br)cc2[nH]ncc12 | 47% | inactive | –
CN1CCN(C(=O)c2ccc(Cn3nnc4c3C(=O)c3ccccc3C4=O)cc2)CC1 | – | – | IC50 [3]: 0.03 µM
FC(F)(F)c1cccc(CNc2cc(Br)cc3[nH]ncc23)c1 | 16% | 56% | –
CC(Nc1cc(Br)cc2[nH]ncc12)c1ccccc1 (stereo not drawn) | 14% | inactive | –
OCc1ccc(CNc2cc(Br)cc3[nH]ncc23)cc1 | 45% | 56% | –
O=C(Nc1ccc(CCNc2cc(Br)cc3[nH]ncc23)cc1)NC1CCOCC1 | inactive | 20% | –
OC1CCCC(Nc2cccc(CNc3cc(Br)cc4[nH]ncc34)c2)C1 (stereo not drawn) | 52% | 50% | –
Nc1ccc2ccccc2c1CNc1cc(Br)cc2[nH]ncc12 | 15% | inactive | –
CCOC(=O)CNc1cccc(CNc2cc(Br)cc3[nH]ncc23)c1 | 29% | inactive | –
NS(=O)(=O)c1ccc(CNc2cc(Br)cc3[nH]ncc23)cc1 | 20% | 75% | –
Nc1ccccc1CC(=O)Nc1ccc(CCNc2cc(Br)cc3[nH]ncc23)cc1 | 3% | 29% | –
Brc1cc(NCc2cccc3sccc23)c2cn[nH]c2c1 | 3% | 56% | –
O=C1CCCC(Nc2cccc(CNc3cc(Br)cc4[nH]ncc34)c2)C1 (stereo not drawn) | 52% | 46% | –
O=C(O)CNc1cccc(CNc2cc(Br)cc3[nH]ncc23)c1 | 57% | inactive | –
CC(Nc1cc(Br)cc2[nH]ncc12)c1ccc([N+](=O)[O-])cc1 (stereo not drawn) | 17% | 56% | –
Brc1cc(NCc2ccc3c(c2)OCO3)c2cn[nH]c2c1 | 68% | 62% | –
NS(=O)(=O)NCCNc1nonc1/C(=N/O)Nc1ccc(F)c(Br)c1 [EPACADOSTAT] | – | – | inhibition in vivo at 20 mg/kg/day (CT26 [6]): 39.2%
CC(=O)Nc1ccc(CNc2cc(Br)cc3[nH]ncc23)cc1 | 48% | inactive | –
O=C1c2ccccc2-n2c1nc1ccccc1c2=O [TRYPTANTHRIN] | – | – | IC50 [3]: 0.9 µM

Further lines, with some results ahead:

inhibition [1] | inhibition [2] | Compound | further results
52% | 26% | Oc1ccc(CNc2cc(Br)cc3[nH]ncc23)cc1F | –
60% | 19% | Cc1cc(O)ccc1CNc1cc(Br)cc2[nH]ncc12 | –
69% | inactive | Oc1ccc(CNc2cc(Br)cc3[nH]ncc23)c(F)c1 | –
29% | 64% | Brc1cc(NCc2ccco2)c2cn[nH]c2c1 | –
53% | inactive | ONc1cccc(CNc2cc(Br)cc3[nH]ncc23)c1 | –
– | inactive | Oc1ccc(CNc2cc(Br)cc3[nH]ncc23)cc1 | inhibition [4]: inactive; Activity (HeLa [5]): inactive
60% | 19% | Oc1ccc(CNc2cc(Br)cc3[nH]ncc23)cc1Cl | –
28% | 30% | Cc1cc(CNc2cc(Br)cc3[nH]ncc23)ccc1O | –
16% | 54% | Brc1cc(NCc2cnc[nH]2)c2cn[nH]c2c1 | –
40% | inactive | Oc1ccc(CNc2cc(Br)cc3[nH]ncc23)c(O)c1 | –
50% | inactive | Oc1ccc(CNc2cc(Br)cc3[nH]ncc23)cc1O | –
54% | 55% | Brc1cc(NCc2ccncc2)c2cn[nH]c2c1 | –
54% | 53% | Brc1cc(NCc2cccs2)c2cn[nH]c2c1 | –
32% | inactive | Nc1cc(CNc2cc(Br)cc3[nH]ncc23)ccc1O | –
31% | inactive | Nc1cccc(CNc2cc(Br)cc3[nH]ncc23)c1 | –
45% | 55% | Oc1cccc(CNc2cc(Br)cc3[nH]ncc23)c1 | –
36% | inactive | Nc1ccccc1CNc1cc(Br)cc2[nH]ncc12 | –
3% | 24% | Nc1ccc(CNc2cc(Br)cc3[nH]ncc23)cc1 | –
91% | 85% | Brc1cc(NCc2cccc3nonc23)c2cn[nH]c2c1 | IC50 [7]: 2.94 µM; inhibition in vivo at 20 mg/kg/day (CT26 [6]): 21.7%; inhibition in vivo at 40 mg/kg/day (CT26 [8]): 38.1%; IC50 [4]: 1.37 µM; inhibition [4]: Dose-dependent effect; IC50 [9]: 0.74 µM; IC50 [10]: 7.54 µM; inhibition [10]: Dose-dependent effect; Activity (HeLa [11]): Dose-dependent effect; Activity (HeLa [12]): Toxic; inhibition in vivo at 80 mg/kg/day (CT26 [13]): 47.3%
